{"source": "ChEMBL document CHEMBL1141349", "about": "“Cytochrome P3A4 inhibitors and other constituents of Fibraurea tinctoria” (J Nat Prod, 2007)", "data": [{"biological_target": "Cytochrome P450 3A4 (Homo sapiens, UniProt P08684)", "sequence (P08684 whole entry)": "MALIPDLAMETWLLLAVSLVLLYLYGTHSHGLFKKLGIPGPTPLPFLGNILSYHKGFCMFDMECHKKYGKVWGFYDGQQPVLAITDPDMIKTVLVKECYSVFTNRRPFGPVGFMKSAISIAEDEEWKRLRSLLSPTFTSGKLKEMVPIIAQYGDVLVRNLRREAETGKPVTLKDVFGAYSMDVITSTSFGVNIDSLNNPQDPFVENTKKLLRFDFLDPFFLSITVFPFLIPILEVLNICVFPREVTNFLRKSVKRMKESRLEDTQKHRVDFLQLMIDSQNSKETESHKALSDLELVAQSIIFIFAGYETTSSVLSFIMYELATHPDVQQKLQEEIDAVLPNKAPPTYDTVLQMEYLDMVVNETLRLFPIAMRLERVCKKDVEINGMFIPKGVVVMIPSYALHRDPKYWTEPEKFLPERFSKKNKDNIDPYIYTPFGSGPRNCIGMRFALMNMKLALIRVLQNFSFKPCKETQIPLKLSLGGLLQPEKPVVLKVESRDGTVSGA", "assay": "Inhibition of human CYP3A4 expressed in Escherichia coli assessed as inhibition of nifedipine oxidation", "format": "ADME", "in_short": "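Bicistronic human CYP3A4 expressed in E. coli DH5; bacterial membrane fractions (sonication, differential centrifugation) stored at -75 °C, P450 content by CO-difference spectroscopy. Nifedipine substrate with 100 pmol P450 per incubation, 37 °C shaking waterbath; pyridine metabolite quantified by HPLC.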", "units": {"IC50": "µM"}, "values": [{"compound": "C[C@@]12[C@H]3CC=C[C@@]1(O[C@@H]1O[C@H](CO)[C@@H](O)[C@H](O)[C@H]1O)C(=O)O[C@@H]2C[C@]1(O)C(=O)O[C@H](c2ccoc2)C[C@@]31C", "note": "[EPI-FIBRAURETINOSIDE A]", "IC50": "> 100"}, {"compound": "COc1cc2c(cc1O)-c1cc3ccc(OC)c(OC)c3c[n+]1CC2", "note": "[COLUMBAMINE]", "IC50": 30.6}, {"compound": "C[C@H](C[C@@H](O)[C@](C)(O)[C@H]1CC[C@@]2(O)C3=CC(=O)[C@@H]4C[C@@H](O[C@@H]5O[C@H](CO)[C@@H](O)[C@H](O)[C@H]5O)[C@@H](O)C[C@]4(C)[C@H]3CC[C@]12C)C(C)(C)O", "note": "[FIBRAURECDYSIDE A]", "IC50": "> 100"}, {"compound": "C[C@H](C[C@@H](O)[C@](C)(O)[C@H]1CC[C@@]2(O)C3=CC(=O)[C@@H]4C[C@@H](O)[C@@H](O)C[C@]4(C)[C@H]3CC[C@]12C)C(C)(C)O", "note": "[MAKISTERONE A]", "IC50": "> 100"}, {"compound": "C[C@@]12[C@H]3CC=C[C@]1(O[C@@H]1O[C@H](CO)[C@@H](O)[C@H](O)[C@H]1O)C(=O)O[C@@H]2C[C@]1(O)C(=O)O[C@H](c2ccoc2)C[C@@]31C", "note": "[FIBRAURETINOSIDE A]", "IC50": "> 100"}, {"compound": "C[C@@]12C[C@H](c3ccoc3)OC(=O)C1=CC[C@]1(C)[C@H]2[C@@H]2OC(=O)[C@@]1(O[C@@H]1O[C@H](CO)[C@@H](O)[C@H](O)[C@H]1O)[C@H]1O[C@@H]21", "note": "[FIBRAURINOSIDE]", "IC50": "> 100"}, {"compound": "COc1cc2c(cc1OC)-c1cc3ccc(OC)c(OC)c3c[n+]1CC2", "note": "[PALMATINE CHLORIDE]", "IC50": 0.9}, {"compound": "C[C@@]12C[C@H](c3ccoc3)OC(=O)C1=CC[C@]1(C)[C@H]2[C@H]2C=C[C@]1(O[C@@H]1O[C@H](CO)[C@@H](O)[C@H](O)[C@H]1O)C(=O)O2", "note": "[FIBLEUCINOSIDE]", "IC50": "> 100"}, {"compound": "C[C@@]12C[C@H](c3ccoc3)OC(=O)[C@@H]1CC[C@@]1(CO[C@@H]3O[C@H](CO)[C@@H](O)[C@H](O)[C@H]3O)C(=O)C=CC[C@H]12", "IC50": "> 100"}, {"compound": "C[C@@]12C[C@H](c3ccoc3)OC(=O)[C@@H]1[C@@H](O)C[C@]1(C)[C@H]2[C@@H]2OC(=O)[C@@]1(O)[C@H]1O[C@@H]21", "note": "[FIBRAURETIN A]", "IC50": "> 100"}, {"compound": "COc1cc2c(cc1O)-c1cc3ccc(O)c(OC)c3c[n+]1CC2", "note": "[STEPHARANINE]", "IC50": "> 2.5"}]}]}
